What all share (set-up): dose 5 mg/kg, dosed compound name [14C]-apixaban, route oral
What all share (conditions): in vivo

Data set [1] deals with Spleen. The data set can be described thus: Biodistribution in male Sprague-Dawley rat spleen at 5 mg/kg, po administered as single dose measured after 0.5 hrs. Type of data set: ADME, organism-based. In a few lines:
(§1)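 [14C]apixaban (1.0 mg/mL, 20 μCi/mL) in 0.5% Tween 80 in Labrafil, given by oral gavage at 100 μCi/kg to male rats (225-252 g) fasted overnight through 4 h post-dose. One rat per time point. Carcasses frozen in hexane/dry ice and cut into 40 µm sagittal sections. QWBA read on phosphor plates against [14C]glucose standards, reported as µg eq/g. LLOQ 0.037 µg eq/g.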

In data set [2] the test system is Muscle tissue. In words: Biodistribution in male Sprague-Dawley rat muscle at 5 mg/kg, po administered as single dose measured after 8 hrs. Type of data set: ADME, organism-based. The method in brief: as §1
Data set [3] relates to Liver. The data set can be described thus: Biodistribution in male Sprague-Dawley rat liver at 5 mg/kg, po administered as single dose measured after 24 hrs. In kind it is ADME, organism-based. The method in brief:
as §1

For data set [4], the system named is Rattus norvegicus. In words: Biodistribution in female Sprague-Dawley rat pituitary gland at 5 mg/kg, po administered as single dose measured after 24 hrs. Type of data set: ADME, organism-based. In a few lines:
(§2)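 Quantitative whole-body autoradiography was run after a single 5 mg/kg (100 μCi/kg) oral gavage to fasted female or pregnant SD rats, one rat per time point. Carcasses were frozen in hexane/dry ice, and 40 µm sagittal sections were dried at −20°C for at least 48 h. Sections were exposed to a phosphor plate alongside [14C]glucose standards (0.001–6.5 µCi/g). Results are µg eq/g, with LLOQ 0.037 µg eq/g.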

The test system of data set [5] is Liver. The data set can be described thus: Biodistribution in female Sprague-Dawley rat liver at 5 mg/kg, po administered as single dose measured after 8 hrs. Type of data set: ADME, organism-based. The method in brief:
(§3)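 [¹⁴C]Apixaban given by oral gavage at 5 mg/kg (100 μCi/kg) in 0.5% Tween 80 in Labrafil (1.0 mg/mL dosing solution) to rats fasted overnight through 4 h post-dose. One rat per time point; carcass frozen in hexane/dry ice. Quantitative whole-body autoradiography used 40 µm sagittal sections and a phosphor imaging plate calibrated with [¹⁴C]glucose standards (0.001–6.5 μCi/g). Read-out in µg eq apixaban/g; LLOQ 0.037 μg eq/g.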

Data set [6] relates to Adrenal gland. The data set can be described thus: Biodistribution in female Sprague-Dawley rat adrenal gland at 5 mg/kg, po administered as single dose measured after 8 hrs. Type of data set: ADME, organism-based. In a few lines: as §3
Data set [7] concerns Pancreas. The data set can be described thus: Biodistribution in male Sprague-Dawley rat pancreas at 5 mg/kg, po administered as single dose measured after 24 hrs. In kind it is ADME, organism-based. In a few lines:
as §1

Data set [8] concerns Rattus norvegicus. In words: Biodistribution in male Sprague-Dawley rat pituitary gland at 5 mg/kg, po administered as single dose measured after 24 hrs. Type of data set: ADME, organism-based. The method in brief: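 Fasted male SD rats (225-252 g) each received one oral gavage dose of [14C]apixaban, 5 mg/kg (100 μCi/kg), in 0.5% Tween 80/Labrafil vehicle. One rat was killed per time point, from 0.5 to 168 h. Frozen carcasses were cut into 40 µm sagittal whole-body sections and read by QWBA phosphor imaging against [14C]glucose calibrants. Results are in µg apixaban eq/g; BLQ <0.037 µg eq/g.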

Data set [9] has as its system Liver. In words: Biodistribution in pregnant Sprague-Dawley rat liver at 5 mg/kg, po administered as single dose measured after 8 hrs. Type of data set: ADME, organism-based.
The test system of data set [10] is Rattus norvegicus. In words: Biodistribution in pregnant Sprague-Dawley rat placenta at 5 mg/kg, po administered as single dose measured after 24 hrs. In kind it is ADME, organism-based.
For data set [11], the system named is Rattus norvegicus. In words: Biodistribution in female Sprague-Dawley rat kidney cortex at 5 mg/kg, po administered as single dose measured after 0.5 hrs. In kind it is ADME, organism-based. The method in brief: (§4)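 [14C]apixaban (20 μCi/mL in dosing solution) in 0.5% Tween 80 in Labrafil given by oral gavage to fasted female rats, 206-213 g, at 100 μCi/kg. One rat per time point was euthanized and snap-frozen. Sagittal 40 µm whole-body sections were read by QWBA phosphor imaging against [14C]glucose standards. Results are in µg eq apixaban/g, with LLOQ 0.037 μg eq/g.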

Data set [12] in a line: Drug level in lactating Sprague-Dawley rat milk at 5 mg/kg, po administered as single dose after 12 hrs. In kind it is ADME, organism-based.
Data set [13] concerns Rattus norvegicus. In words: Biodistribution in pregnant Sprague-Dawley rat salivary gland at 5 mg/kg, po administered as single dose measured after 48 hrs. Type of data set: ADME, organism-based. The method in brief:
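Pregnant SD rats (270-319 g) were fasted overnight and given one oral gavage of 5 mg/kg (100 μCi/kg) in 0.5% Tween 80 in Labrafil. One rat was euthanized per time point (0.5, 1, 4, 8, 24, 48 h) and the carcass frozen. 40 µm sagittal sections were phosphor-imaged against [14C]glucose standards and results reported as µg eq/g; LLOQ 0.037 µg eq/g.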

Data set [14] concerns Blood. In words: Cmax in male Sprague-Dawley rat blood at 5 mg/kg, po administered as single dose. Type of data set: ADME, organism-based. In a few lines: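 Fasted male, female or pregnant SD rats received a single oral gavage of 5 mg/kg (100 μCi/kg) in 0.5% Tween 80/Labrafil. One rat was killed per time point, up to 168 h (48 h for pregnant). Blood was collected into K3EDTA. Blood radioactivity came from autoradiogram or LSC data, and Cmax was taken from the concentration-time profile.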

For data set [15], the system named is Plasma. The data set can be described thus: Drug metabolism in Sprague-Dawley rat plasma assessed as apixaban level at 5 mg/kg, po by HPLC method. Type of data set: ADME, organism-based. In a few lines: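 After a 5 mg/kg oral dose, samples were radioprofiled by HPLC. The column was C18 with a 0.4% formic acid (pH 3.2)/acetonitrile gradient at 0.7 mL/min. Fractions were collected every 0.25 min and counted for radioactivity. Peaks were identified by ESI LC/MS/MS against synthetic standards. Milk was taken at 1, 6, 12 and 24 h.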

Data set [16] relates to Harderian gland. The data set can be described thus: Biodistribution in female Sprague-Dawley rat harderian gland at 5 mg/kg, po administered as single dose measured after 72 hrs. In kind it is ADME, organism-based. The method in brief:
as §2

Data set [17] relates to Heart. The data set can be described thus: Biodistribution in female Sprague-Dawley rat heart at 5 mg/kg, po administered as single dose measured after 4 hrs. Type of data set: ADME, organism-based. In a few lines: as §3
Data set [18] concerns Blood. The data set can be described thus: Biodistribution in female Sprague-Dawley rat blood at 5 mg/kg, po administered as single dose measured after 4 hrs. Type of data set: ADME, organism-based. In a few lines:
as §3

The subject of data set [19] is Blood. The data set can be described thus: Biodistribution in pregnant Sprague-Dawley rat blood at 5 mg/kg, po administered as single dose measured after 8 hrs. Type of data set: ADME, organism-based. In a few lines: (§5)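 Fasted pregnant SD rats (n=6, 270-319 g) each received one oral gavage dose of [14C]apixaban, 5 mg/kg (100 μCi/kg), in 0.5% Tween 80/Labrafil. One rat was killed at each of 0.5, 1, 4, 8, 24 and 48 h. Carcasses were frozen in hexane/dry ice, cut into 40 µm sagittal sections, exposed to phosphor plates and quantified against [14C]glucose standards as µg eq/g. LLOQ was 0.037 µg eq/g.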

The subject of data set [20] is Rattus norvegicus. The data set can be described thus: Biodistribution in female Sprague-Dawley rat brown fat at 5 mg/kg, po administered as single dose measured after 1 hr. Type of data set: ADME, organism-based, Brown adipose tissue. In a few lines:
as §4

Data set [21] deals with Rattus norvegicus. The data set can be described thus: Biodistribution in pregnant Sprague-Dawley rat pituitary gland at 5 mg/kg, po administered as single dose measured after 0.5 hrs. Type of data set: ADME, organism-based.
Data set [22] deals with Harderian gland. The data set can be described thus: Biodistribution in pregnant Sprague-Dawley rat harderian gland at 5 mg/kg, po administered as single dose measured after 1 hr. In kind it is ADME, organism-based.
Data set [23] deals with Liver. In words: Biodistribution in pregnant Sprague-Dawley rat liver at 5 mg/kg, po administered as single dose measured after 1 hr. In kind it is ADME, organism-based. In a few lines: as §5
In data set [24] the test system is Pancreas. The data set can be described thus: Biodistribution in pregnant Sprague-Dawley rat pancreas at 5 mg/kg, po administered as single dose measured after 1 hr. Type of data set: ADME, organism-based.

The structures appear in SMILES notation. A value given as a limit tells only on which side of the number the result lay.

As to `COc1ccc(-n2nc(C(N)=O)c3c2C(=O)N(c2ccc(N4CCCC[14C]4=O)cc2)CC3)cc1`, the Radiolabel recovery in [1] is 0.18 ugequiv/g; in data set [2] it was 0.06 ugequiv/g; in [3], less than 0.037 ugequiv/g; in [4], “Not detected assumed BLQ”; in data set [5], 1.12 ugequiv/g; in [6], 0.3 ugequiv/g. In addition, the Radiolabel recovery is less than 0.037 ugequiv/g in [7]; “Not detected assumed BLQ” in data set [8]; 0.65 ugequiv/g in data set [9]; less than 0.037 ugequiv/g in [10]; 0.82 ugequiv/g in [11]; 3.61 µg/mL in data set [12]. Besides, the Radiolabel recovery entry is on record as “Not detected assumed BLQ” in data set [13]; “Not detected assumed BLQ” in [16]; 0.51 ugequiv/g in [17]; 0.35 ugequiv/g in data set [18]; 0.09 ugequiv/g in data set [19]; 0.77 ugequiv/g in data set [20]. Also, the Radiolabel recovery is 0.72 ugequiv/g in data set [21], 1.09 ugequiv/g in [22], 7.38 ugequiv/g in data set [23] and 0.75 ugequiv/g in data set [24]. This compound also had a Cmax in [14] of 1180 ngequiv/g. In [15], the Compound recovery is listed as 97%.

Source of the values: ChEMBL document CHEMBL3525963, “Tissue distribution and elimination of [14C]apixaban in rats” (Drug Metab Dispos, 2011).
